Test results as given in ChEMBL document CHEMBL5113430, “Evaluation of chromane derivatives: Promising privileged scaffolds for lead discovery within Alzheimer's disease” (Bioorg Med Chem, 2022).
pIC50, pKi: −log10 of the molar value. The source made the active and inactive calls. The calls are words filed in the database; no cut-off is given here.

Tests used:
[1] = biological target: T1, Acetylcholinesterase (Electrophorus electricus, UniProt O42275); experiment: Inhibition of electric eel AChE using […] as a substrate and measured for 125 sec by DTNB based Ellman's method
T1 sequence (O42275 whole entry): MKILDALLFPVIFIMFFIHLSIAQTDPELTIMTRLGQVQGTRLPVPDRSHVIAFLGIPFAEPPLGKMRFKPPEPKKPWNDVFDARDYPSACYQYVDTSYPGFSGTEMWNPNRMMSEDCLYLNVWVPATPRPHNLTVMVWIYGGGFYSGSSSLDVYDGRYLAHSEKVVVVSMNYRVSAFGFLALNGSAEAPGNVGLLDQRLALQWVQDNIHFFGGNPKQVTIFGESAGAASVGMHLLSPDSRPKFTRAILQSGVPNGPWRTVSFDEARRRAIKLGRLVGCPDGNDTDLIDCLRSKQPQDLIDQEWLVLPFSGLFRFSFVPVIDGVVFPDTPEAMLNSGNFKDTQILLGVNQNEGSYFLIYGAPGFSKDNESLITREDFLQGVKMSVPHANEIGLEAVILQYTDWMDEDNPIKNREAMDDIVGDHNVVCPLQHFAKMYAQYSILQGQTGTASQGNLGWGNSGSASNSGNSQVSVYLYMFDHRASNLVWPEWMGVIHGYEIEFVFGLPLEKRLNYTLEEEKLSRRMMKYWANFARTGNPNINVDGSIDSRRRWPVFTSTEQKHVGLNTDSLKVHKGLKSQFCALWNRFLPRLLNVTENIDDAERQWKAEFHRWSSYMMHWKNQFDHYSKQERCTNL

[2] = biological target: T2, Cholinesterase (Equus caballus, UniProt P81908); experiment: Inhibition of Equine serum BuChE using S-butyrylthiocholine iodide as a substrate and measured for 125 sec by DTNB based Ellman's method
T2 sequence (P81908 whole entry): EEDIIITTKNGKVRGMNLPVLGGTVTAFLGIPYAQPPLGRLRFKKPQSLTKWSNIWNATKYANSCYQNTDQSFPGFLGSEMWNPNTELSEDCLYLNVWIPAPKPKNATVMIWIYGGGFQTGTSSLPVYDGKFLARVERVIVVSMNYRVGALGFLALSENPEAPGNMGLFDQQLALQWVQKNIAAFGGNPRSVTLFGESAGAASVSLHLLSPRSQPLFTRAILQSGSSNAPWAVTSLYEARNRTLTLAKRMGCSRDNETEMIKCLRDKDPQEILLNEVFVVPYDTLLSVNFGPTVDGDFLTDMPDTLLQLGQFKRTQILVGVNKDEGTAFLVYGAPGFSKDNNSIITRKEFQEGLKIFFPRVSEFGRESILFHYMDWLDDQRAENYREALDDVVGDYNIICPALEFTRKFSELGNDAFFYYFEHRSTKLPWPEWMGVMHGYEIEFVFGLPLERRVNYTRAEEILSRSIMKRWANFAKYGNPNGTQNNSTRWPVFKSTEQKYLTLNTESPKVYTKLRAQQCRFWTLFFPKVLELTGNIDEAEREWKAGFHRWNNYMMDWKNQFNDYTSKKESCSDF

[3] = biological target: T3, Amine oxidase [flavin-containing] A (Homo sapiens, UniProt P21397); experiment: Inhibition of recombinant MAO-A (unknown origin) expressed in baculovirus infected BTI cells assessed as reduction in 4-hydroxyquinoline level using kynuramine as a substrate at 1 uM incubated for 20 mins by discontinuous fluorimetric assay relative to control
T3 sequence (P21397 whole entry): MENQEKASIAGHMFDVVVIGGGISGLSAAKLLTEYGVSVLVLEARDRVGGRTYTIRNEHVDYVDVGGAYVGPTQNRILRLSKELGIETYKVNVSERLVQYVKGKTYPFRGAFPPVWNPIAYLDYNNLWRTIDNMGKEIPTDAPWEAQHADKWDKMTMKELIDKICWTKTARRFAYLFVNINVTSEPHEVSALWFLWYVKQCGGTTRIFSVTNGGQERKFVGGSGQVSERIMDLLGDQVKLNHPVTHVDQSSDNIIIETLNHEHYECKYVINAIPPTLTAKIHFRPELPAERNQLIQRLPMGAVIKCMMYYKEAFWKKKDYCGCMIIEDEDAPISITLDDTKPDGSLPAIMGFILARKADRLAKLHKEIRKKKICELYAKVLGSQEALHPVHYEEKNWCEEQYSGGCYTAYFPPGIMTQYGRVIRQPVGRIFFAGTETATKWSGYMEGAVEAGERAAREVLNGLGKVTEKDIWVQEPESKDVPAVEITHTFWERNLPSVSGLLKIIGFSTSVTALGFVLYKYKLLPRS
Summary of the method: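 Discontinuous fluorimetric assay with recombinant membrane-bound MAO-A and kynuramine at two-fold KM (KM = 30 μM). Test compound at 1 μM, from a 1 mM DMSO stock. Incubated 20 min at 37 °C, stopped with 2 N NaOH. 4-hydroxyquinoline read at ex 320 nm / em 405 nm. Percent inhibition against no-inhibitor control, mean ± SD of two independent experiments in duplicate.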

[4] = biological target: T4, Amine oxidase [flavin-containing] B (Homo sapiens, UniProt P27338); experiment: Inhibition of recombinant MAO-B (unknown origin) expressed in baculovirus infected BTI cells assessed as reduction in 4-hydroxyquinoline level using kynuramine as a substrate at 1 uM incubated for 20 mins by discontinuous fluorimetric assay relative to control; conditions: read-out: INH
T4 sequence (P27338 whole entry): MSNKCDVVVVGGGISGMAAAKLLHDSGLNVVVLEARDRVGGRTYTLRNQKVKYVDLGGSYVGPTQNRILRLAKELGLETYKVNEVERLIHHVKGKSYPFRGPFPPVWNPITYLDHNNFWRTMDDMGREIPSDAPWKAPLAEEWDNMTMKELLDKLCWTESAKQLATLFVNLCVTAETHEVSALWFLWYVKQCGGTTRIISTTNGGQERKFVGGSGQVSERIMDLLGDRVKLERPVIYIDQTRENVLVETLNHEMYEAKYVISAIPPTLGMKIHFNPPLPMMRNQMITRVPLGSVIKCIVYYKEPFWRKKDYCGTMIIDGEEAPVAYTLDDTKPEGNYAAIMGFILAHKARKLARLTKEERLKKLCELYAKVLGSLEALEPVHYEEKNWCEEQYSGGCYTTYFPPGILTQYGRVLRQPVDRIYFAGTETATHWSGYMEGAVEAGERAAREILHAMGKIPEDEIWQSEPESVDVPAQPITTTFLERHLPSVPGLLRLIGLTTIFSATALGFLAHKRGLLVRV

[5] = biological target: T2, Cholinesterase; experiment: Inhibition of Equine serum BuChE assessed as inhibitory constants for binding the free enzyme using S-butyrylthiocholine iodide as a substrate by Cornish-Bowden plot analysis
Summary of the method: (§1)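 Equine BuChE, Ellman method: 50 μM phosphate buffer pH 8.0, 0.975 mM DTNB, 1.25% DMSO, 25 °C, read at 405 nm over 125 s. Runs used 5 butyrylthiocholine levels (1/4 to 4 × KM) and 3–4 inhibitor levels giving roughly 30–80% inhibition. KM and Vmax came from nonlinear regression. Mode of inhibition and constants came from Cornish-Bowden plots.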

[6] = biological target: T2, Cholinesterase; experiment: Inhibition of Equine serum BuChE assessed as inhibitory constants for binding the enzyme-substrate complex using S-butyrylthiocholine iodide as a substrate by Cornish-Bowden plot analysis; summary of the method: as §1
[7] = biological target: T1, Acetylcholinesterase; experiment: Inhibition of electric eel AChE using […] as a substrate and measured upto 180 sec by DTNB based Ellman's method
[8] = biological target: Cholinesterase (Equus caballus) (UniProt P81908); experiment: Inhibition of equine serum BuChE at 0.8 mM by STD-NMR spectroscopy
Sequence of Cholinesterase (Equus caballus) (P81908 whole entry): as the sequence (P81908 whole entry) above
Summary of the method: (§2)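 STD-NMR with 5 μM equine BuChE in D2O; ligand stocks of 8.8 and 4.8 mM. Saturation times for buildup curves 0.25–5 s, total experiment time held at 6.5 s. Water suppression at 4.7 ppm, sweep width 20.03 ppm. Blanks checked for direct ligand saturation.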

[9] = biological target: Cholinesterase (Equus caballus) (UniProt P81908); experiment: Inhibition of equine serum BuChE at 1.47 mM by STD-NMR spectroscopy; summary of the method: as §2
[10] = biological target: T4, Amine oxidase [flavin-containing] B; experiment: Inhibition of human MAO-B assessed as shielding effect on inhibitor […] at 0.016 mM incubated for 20 min by STD-NMR spectroscopy; conditions: 16 µM
Summary of the method: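 MAO-B incubated with the N-propargyl inhibitor and followed by 1H NMR, with spectra recorded every 5 min. The spectrum of inhibitor alone was compared with the inhibitor–enzyme mixture at 20 min, watching shifts of inhibitor protons, especially the propargyl proton. Ligand-only controls and blanks checked for direct saturation. Water suppression at 4.7 ppm.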

SMILES | pIC50 [1] | pIC50 [2] | inhibition at 1 µM [3] [%] | inhibition at 1 µM [4] [%] | further results
CCOc1cc(C#N)cc2c1OCC(C)(C)C2=O | < 4.00 | < 4.00 | 20.5 | 4.7 | –
CC1(C)COc2ncccc2C1=O | < 4.00 | < 4.00 | – | – | –
CC1(C)COc2c(OC(F)(F)F)cccc2C1=O | < 4.00 | 5.37 | – | – | –
CC1(C)COc2ccc(F)cc2C1=O | < 4.00 | 4.48 | – | – | –
C#CCN(Cc1ccccc1)C1c2cccc(OC)c2OCC1(C)C (configuration not stated) | – | – | 4.3 | 14.7 | –
Cc1ccc2c(c1)C(N)C(C)(C)CO2 (configuration not stated) | – | 4.17 | – | – | –
CC1(C)COc2cc(F)c(F)cc2C1O (configuration not stated) | < 4.00 | 4.55 | – | – | –
CC1(C)COc2ccccc2C1N (configuration not stated) | – | 4.42 | -3.8 | 3.7 | –
CC1(C)COc2ccc(C#N)cc2C1O (configuration not stated) | < 4.00 | 4.74 | – | – | –
CC1(C)COc2cc3ccccc3cc2C1O (configuration not stated) | < 4.00 | 4.30 | – | – | –
CC1(C)COc2ccc(F)cc2C1O (configuration not stated) | < 4.00 | < 4.00 | 16.5 | 8.3 | –
CC1(C)COc2c(ccc3cccnc23)C1O (configuration not stated) | < 4.00 | 5.30 | – | – | pKi [5]: 5.14; pKi [6]: 4.86
CC1(C)COc2c(ccc3cccnc23)C1=O | < 4.00 | 5.19 | 14.8 | 4.8 | –
C#CCN(Cc1ccccc1)C1c2ccccc2OCC1(C)C (configuration not stated) | – | – | -10.6 | 2.9 | –
COc1cccc2c1C(O)C(C)(C)CO2 (configuration not stated) | < 4.00 | < 4.00 | 11.5 | 5.3 | –
CC1(C)COc2cc3ccccc3cc2C1N (configuration not stated) | – | 5.05 | 13.3 | 7.5 | pKi [5]: 4.74; pKi [6]: 4.96
O=C1CC(OCCCCCSC(=S)N2CCCCC2)Oc2ccccc21 (configuration not stated) | – | – | – | – | pIC50 [7]: 7.00
C#CCNC1c2cccc(OC)c2OCC1(C)C (configuration not stated) | – | – | 4.6 | 13.8 | –
CC1(C)COc2ccccc2C1O (configuration not stated) | < 4.00 | 4.40 | 24.3 | 8 | –

SMILES | pIC50 [1] | pIC50 [2] | inhibition at 1 µM [3] [%] | inhibition at 1 µM [4] [%] | further results
COc1cccc2c1OCC(C)(C)C2=O | < 4.00 | < 4.00 | – | – | –
COc1cccc2c1C(=O)C(C)(C)CO2 | < 4.00 | 4.92 | 12.1 | 5.9 | –
CCOc1cc(C#N)cc2c1OCC(C)(C)C2O (configuration not stated) | < 4.00 | 5.14 | – | – | –
C[C@H](NCc1ccc(OCc2cccc(F)c2)cc1)C(N)=O [SAFINAMIDE] | – | – | 1.8 | – | –
CC1(C)COc2ccc3ccccc3c2C1O (configuration not stated) | < 4.00 | 4.48 | – | – | –
C#CCNC1c2cc(C)ccc2OCC1(C)C (configuration not stated) | – | – | -9.4 | -6.8 | –
Cc1ccc2c(c1)C(O)C(C)(C)CO2 (configuration not stated) | < 4.00 | < 4.00 | – | – | –
C#CCN(C)CCCOc1ccc(Cl)cc1Cl [CLORGILINE] | – | – | 99.8 | – | –
COc1cccc2c1OCC(C)(C)C2N (configuration not stated) | – | 5.12 | -0.7 | 4.3 | pKi [5]: 5.05; pKi [6]: 4.72; inhibition [8]: Active
CC1(C)COc2cc(F)ccc2C1O (configuration not stated) | < 4.00 | 4.74 | – | – | –
CC1(C)COc2ccc3ccccc3c2C1=O | < 4.00 | 5.54 | 23.2 | 5.1 | pKi [5]: 5.70; pKi [6]: 5.17; inhibition [9]: Active
CC1(C)COc2cc(F)c(F)cc2C1=O | < 4.00 | < 4.00 | – | – | –
CC1(C)COc2ccccc2C1=O | < 4.00 | 4.37 | 9.7 | 9.2 | –
NC1CCOc2ccccc21 (configuration not stated) | – | – | -0.7 | 4.8 | –
CC1(C)COc2cc(F)ccc2C1=O | < 4.00 | < 4.00 | – | – | –
CC1(C)COc2cc3ccccc3cc2C1=O | < 4.00 | 5.51 | 16.4 | 27.7 | –
CC1(C)COc2ccc3ccccc3c2C1N (configuration not stated) | – | 4.28 | 12.5 | 2.7 | –
C#CCNC1c2ccccc2OCC1(C)C (configuration not stated) | – | – | – | 11.6 | inhibition (INH) [10]: Active
